{"source": "paper PMC6893910", "about": "(ACS chemical biology, 2019)", "key": {"HDAC11 [1]": {"molecular_target": "T1, HDAC11 (Homo sapiens, UniProt Q96DB2)", "T1 sequence (Q96DB2 1-347)": "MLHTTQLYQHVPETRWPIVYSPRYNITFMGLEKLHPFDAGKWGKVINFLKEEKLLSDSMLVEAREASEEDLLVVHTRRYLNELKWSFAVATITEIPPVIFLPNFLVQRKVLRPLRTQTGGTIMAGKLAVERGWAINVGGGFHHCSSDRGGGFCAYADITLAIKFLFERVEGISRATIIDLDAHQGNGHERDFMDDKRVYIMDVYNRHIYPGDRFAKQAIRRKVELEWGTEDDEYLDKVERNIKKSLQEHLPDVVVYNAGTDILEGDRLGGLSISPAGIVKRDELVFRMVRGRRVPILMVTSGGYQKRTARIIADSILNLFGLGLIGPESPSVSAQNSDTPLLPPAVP", "assay": "HPLC-based HDAC11 assay with myristoyl-H3K9 peptide", "type": "biochemical"}, "[2]": {"tested_on": "acetylation level of α-tubulin", "assay": "Acetyl-α-tubulin", "type": "cell-based", "conditions": "HEK 293T cells, 6 hrs", "in_short": "(§1)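 HEK 293T cells were treated with test compound for 6 hrs. Acetyl-α-tubulin (K40) and acetyl-histone H3 were both detected by immunoblot of the treated cells.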"}, "[3]": {"tested_on": "acetylation level of histone H3", "assay": "Acetyl-histone H3 immunoblot in HEK 293T cells", "type": "cell-based", "conditions": "6 hrs", "in_short": "as §1"}, "HDAC11 [4]": {"molecular_target": "T1, HDAC11", "assay": "HDAC11 demyristoylation of myristoyl-SHMT2 peptide in vitro", "type": "biochemical", "conditions": "read-out: IC50 against HDAC11; myristoyl-SHMT2 peptide substrate"}, "HDAC1": {"molecular_target": "HDAC1 (Homo sapiens, UniProt Q13547)", "sequence (Q13547 whole entry, species assumed)": "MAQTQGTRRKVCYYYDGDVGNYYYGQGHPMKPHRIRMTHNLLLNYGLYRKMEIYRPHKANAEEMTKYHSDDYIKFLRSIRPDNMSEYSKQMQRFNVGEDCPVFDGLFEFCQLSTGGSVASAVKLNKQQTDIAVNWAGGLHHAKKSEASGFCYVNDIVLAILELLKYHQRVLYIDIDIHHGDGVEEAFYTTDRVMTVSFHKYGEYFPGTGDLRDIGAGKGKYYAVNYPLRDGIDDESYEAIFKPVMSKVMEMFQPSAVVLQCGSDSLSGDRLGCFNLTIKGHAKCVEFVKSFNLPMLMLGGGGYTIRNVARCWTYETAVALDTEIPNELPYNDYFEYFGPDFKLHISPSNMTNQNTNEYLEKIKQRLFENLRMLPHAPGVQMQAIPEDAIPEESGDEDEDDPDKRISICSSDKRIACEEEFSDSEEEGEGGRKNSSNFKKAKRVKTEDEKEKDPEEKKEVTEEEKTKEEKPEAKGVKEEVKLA", "assay": "In vitro selectivity assay with acyl-H3K9 peptide, HDAC1", "type": "biochemical", "conditions": "at 100 μM"}, "HDAC8": {"molecular_target": "T2, HDAC8 (Homo sapiens, UniProt Q9BY41)", "T2 sequence (Q9BY41 1-377)": "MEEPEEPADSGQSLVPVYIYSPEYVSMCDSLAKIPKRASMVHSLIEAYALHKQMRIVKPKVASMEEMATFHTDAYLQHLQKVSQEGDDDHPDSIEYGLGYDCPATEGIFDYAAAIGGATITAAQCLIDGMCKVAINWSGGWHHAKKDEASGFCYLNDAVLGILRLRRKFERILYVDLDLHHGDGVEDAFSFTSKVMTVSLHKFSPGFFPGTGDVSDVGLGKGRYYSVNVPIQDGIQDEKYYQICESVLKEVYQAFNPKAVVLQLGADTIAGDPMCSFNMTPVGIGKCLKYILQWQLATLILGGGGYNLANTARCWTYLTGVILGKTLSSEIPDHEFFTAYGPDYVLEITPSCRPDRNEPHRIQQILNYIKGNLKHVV", "assay": "In vitro selectivity assay with acyl-H3K9 peptide, HDAC8", "type": "biochemical", "conditions": "at 100 μM"}, "HDAC4": {"molecular_target": "HDAC4 (Homo sapiens, UniProt P56524)", "sequence (P56524 whole entry, species assumed)": "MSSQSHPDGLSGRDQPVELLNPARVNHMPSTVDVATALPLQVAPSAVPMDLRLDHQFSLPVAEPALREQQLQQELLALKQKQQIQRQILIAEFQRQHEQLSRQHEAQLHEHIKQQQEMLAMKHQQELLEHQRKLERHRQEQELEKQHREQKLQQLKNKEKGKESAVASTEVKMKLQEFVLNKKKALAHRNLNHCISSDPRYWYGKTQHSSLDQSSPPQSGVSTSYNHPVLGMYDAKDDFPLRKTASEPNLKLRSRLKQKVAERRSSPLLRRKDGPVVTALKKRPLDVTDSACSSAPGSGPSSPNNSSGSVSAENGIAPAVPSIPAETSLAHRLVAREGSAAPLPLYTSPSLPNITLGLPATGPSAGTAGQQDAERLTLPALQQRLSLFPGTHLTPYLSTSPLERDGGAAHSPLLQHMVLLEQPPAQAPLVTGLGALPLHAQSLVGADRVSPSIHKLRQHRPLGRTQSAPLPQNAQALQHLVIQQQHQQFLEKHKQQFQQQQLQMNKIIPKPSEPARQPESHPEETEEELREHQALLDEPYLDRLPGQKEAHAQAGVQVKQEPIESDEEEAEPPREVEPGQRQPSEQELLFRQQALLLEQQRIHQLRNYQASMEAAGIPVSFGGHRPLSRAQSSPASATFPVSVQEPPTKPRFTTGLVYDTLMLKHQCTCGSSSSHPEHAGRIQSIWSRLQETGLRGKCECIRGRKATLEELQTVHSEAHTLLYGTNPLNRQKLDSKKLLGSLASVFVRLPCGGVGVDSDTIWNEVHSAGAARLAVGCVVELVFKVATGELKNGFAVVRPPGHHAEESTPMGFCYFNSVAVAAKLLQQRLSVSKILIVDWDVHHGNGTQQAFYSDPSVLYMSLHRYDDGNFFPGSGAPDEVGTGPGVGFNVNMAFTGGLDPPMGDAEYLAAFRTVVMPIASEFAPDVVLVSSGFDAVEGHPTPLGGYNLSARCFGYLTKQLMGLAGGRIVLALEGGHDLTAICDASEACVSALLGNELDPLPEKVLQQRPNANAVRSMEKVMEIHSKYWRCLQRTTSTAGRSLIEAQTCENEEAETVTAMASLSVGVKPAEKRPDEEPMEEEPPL", "assay": "In vitro selectivity assay with acyl-H3K9 peptide, HDAC4", "type": "biochemical", "conditions": "at 100 μM"}, "SIRT1": {"molecular_target": "T3, SIRT1 (Homo sapiens, UniProt Q96EB6)", "T3 sequence (Q96EB6 1-747)": "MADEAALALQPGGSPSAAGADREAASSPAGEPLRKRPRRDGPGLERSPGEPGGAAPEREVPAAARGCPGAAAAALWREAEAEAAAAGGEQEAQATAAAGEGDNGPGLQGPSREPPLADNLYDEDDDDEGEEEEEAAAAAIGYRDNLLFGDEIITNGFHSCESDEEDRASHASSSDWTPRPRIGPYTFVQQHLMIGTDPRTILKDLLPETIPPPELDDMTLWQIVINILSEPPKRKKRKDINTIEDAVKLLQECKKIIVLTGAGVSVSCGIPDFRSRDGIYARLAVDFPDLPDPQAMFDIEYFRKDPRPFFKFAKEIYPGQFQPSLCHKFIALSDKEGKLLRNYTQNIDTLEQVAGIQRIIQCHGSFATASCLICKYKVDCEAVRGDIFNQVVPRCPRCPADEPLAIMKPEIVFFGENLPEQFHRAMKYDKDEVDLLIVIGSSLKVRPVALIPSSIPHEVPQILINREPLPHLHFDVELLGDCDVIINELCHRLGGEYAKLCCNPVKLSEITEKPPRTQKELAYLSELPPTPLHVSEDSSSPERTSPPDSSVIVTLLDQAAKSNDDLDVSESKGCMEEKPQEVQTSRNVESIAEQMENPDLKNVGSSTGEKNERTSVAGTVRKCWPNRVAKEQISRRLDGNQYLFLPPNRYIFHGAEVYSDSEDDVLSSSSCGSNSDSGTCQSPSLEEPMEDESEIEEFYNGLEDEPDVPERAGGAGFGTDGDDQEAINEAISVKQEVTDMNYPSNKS", "assay": "In vitro selectivity assay with acyl-H3K9 peptide, SIRT1", "type": "biochemical", "conditions": "at 100 μM"}, "SIRT2": {"molecular_target": "T4, SIRT2 (Homo sapiens, UniProt Q8IXJ6)", "T4 sequence (Q8IXJ6 1-389)": "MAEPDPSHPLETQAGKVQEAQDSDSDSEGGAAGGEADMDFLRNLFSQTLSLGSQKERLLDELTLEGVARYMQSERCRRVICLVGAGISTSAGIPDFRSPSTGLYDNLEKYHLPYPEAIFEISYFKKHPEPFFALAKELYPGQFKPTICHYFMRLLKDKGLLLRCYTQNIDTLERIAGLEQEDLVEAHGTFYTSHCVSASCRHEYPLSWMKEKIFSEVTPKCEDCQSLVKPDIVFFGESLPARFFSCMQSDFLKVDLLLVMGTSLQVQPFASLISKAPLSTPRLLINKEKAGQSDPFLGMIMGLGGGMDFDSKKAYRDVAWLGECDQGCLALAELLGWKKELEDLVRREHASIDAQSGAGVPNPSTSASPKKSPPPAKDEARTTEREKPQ", "assay": "In vitro selectivity assay with acyl-H3K9 peptide, SIRT2", "type": "biochemical", "conditions": "at 100 μM"}, "SIRT3": {"molecular_target": "T5, SIRT3 (Homo sapiens, UniProt Q9NTG7)", "T5 sequence (Q9NTG7 1-399)": "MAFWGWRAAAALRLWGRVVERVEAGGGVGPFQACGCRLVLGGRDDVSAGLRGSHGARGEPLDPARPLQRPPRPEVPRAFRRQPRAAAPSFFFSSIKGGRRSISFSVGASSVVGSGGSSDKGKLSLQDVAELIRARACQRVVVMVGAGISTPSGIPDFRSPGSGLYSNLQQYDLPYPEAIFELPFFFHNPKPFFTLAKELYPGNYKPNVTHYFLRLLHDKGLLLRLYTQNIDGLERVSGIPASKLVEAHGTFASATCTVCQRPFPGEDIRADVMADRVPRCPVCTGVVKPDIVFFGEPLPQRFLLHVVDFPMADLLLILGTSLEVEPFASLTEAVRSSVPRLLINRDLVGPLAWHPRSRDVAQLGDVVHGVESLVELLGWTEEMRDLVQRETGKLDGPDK", "assay": "In vitro selectivity assay with acyl-H3K9 peptide, SIRT3", "type": "biochemical", "conditions": "at 100 μM"}, "SIRT6": {"molecular_target": "SIRT6 (Homo sapiens, UniProt Q8N6T7)", "sequence (Q8N6T7 whole entry, species assumed)": "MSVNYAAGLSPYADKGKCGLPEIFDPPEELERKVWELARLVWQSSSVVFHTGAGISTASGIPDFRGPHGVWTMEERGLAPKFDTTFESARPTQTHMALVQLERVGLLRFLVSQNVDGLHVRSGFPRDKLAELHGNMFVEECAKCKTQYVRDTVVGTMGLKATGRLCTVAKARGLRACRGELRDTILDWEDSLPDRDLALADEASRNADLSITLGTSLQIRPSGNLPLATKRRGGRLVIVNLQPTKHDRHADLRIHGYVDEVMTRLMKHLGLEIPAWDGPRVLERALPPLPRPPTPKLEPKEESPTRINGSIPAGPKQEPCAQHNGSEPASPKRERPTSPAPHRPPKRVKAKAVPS", "assay": "In vitro selectivity assay with acyl-H3K9 peptide, SIRT6", "type": "biochemical", "conditions": "at 100 μM"}, "[5]": {"assay": "LC-MS based detection of compound in cell lysate", "type": "in vitro ADME", "conditions": "LC-MS based assay"}, "[6]": {"conditions": "myristoyl-H3K9 peptide substrate, HPLC assay"}}, "note": "Entries after “also recorded” stand apart in the source; their conditions may differ.", "data": [{"compound": "O=C(CCCCCCC(=O)Nc1ccccc1)NO", "note": "[SAHA, Vorinostat]", "values": [{"measurement": "HDAC11 inhibition (in words)", "setting": "HDAC11 [1]; [6]", "result": "Neither SAHA or UF010 could inhibit HDAC11"}, {"measurement": "acetylation level of α-tubulin", "setting": "[2]; at 1 μM", "result": "significantly increased"}, {"measurement": "acetylation level of histone H3", "setting": "[3]; at 1 μM", "result": "significantly increased"}]}, {"compound": "CCCCCCCCCCCCCCCC(=O)O", "note": "[palmitic acid]", "values": [{"measurement": "HDAC11 inhibition", "setting": "HDAC11 [1]; at 10 μM", "result": "no inhibition"}]}, {"compound": "CC1(C)c2cccc(C(=O)NO)c2CN1c1cnc(C(F)(F)F)cn1", "note": "[FT895]", "values": [{"measurement": "acetylation level of α-tubulin", "setting": "[2]; up to 50 μM", "result": "did not affect"}, {"measurement": "acetylation level of histone H3", "setting": "[3]; up to 50 μM", "result": "did not affect"}]}, {"compound": "CCCCNNC(=O)c1ccc(Br)cc1", "note": "[UF010]", "values": [{"measurement": "HDAC11 inhibition (in words)", "setting": "HDAC11 [1]; [6]", "result": "Neither SAHA or UF010 could inhibit HDAC11; also recorded: did not inhibit HDAC11"}]}, {"compound": "CCCCCCCCCCCCCCCCNNC(=O)c1cccs1", "note": "[SIS17]", "values": [{"measurement": "IC50", "setting": "HDAC11 [1]; read-out: IC50 against HDAC11, myristoyl-H3K9 peptide substrate, HPLC assay", "result": 830, "unit": "nM"}, {"measurement": "IC50", "setting": "HDAC11 [4]", "result": 270, "unit": "nM"}, {"measurement": "HDAC1 inhibition", "setting": "HDAC1", "result": "did not show significant inhibition"}, {"measurement": "HDAC8 inhibition", "setting": "HDAC8", "result": "did not show significant inhibition"}, {"measurement": "HDAC4 inhibition", "setting": "HDAC4", "result": "did not show significant inhibition"}, {"measurement": "SIRT1 inhibition", "setting": "SIRT1", "result": "did not show significant inhibition"}, {"measurement": "SIRT2 inhibition", "setting": "SIRT2", "result": "did not show significant inhibition"}, {"measurement": "SIRT3 inhibition", "setting": "SIRT3", "result": "did not show significant inhibition"}, {"measurement": "SIRT6 inhibition", "setting": "SIRT6", "result": "did not show significant inhibition"}, {"measurement": "acetylation level of α-tubulin", "setting": "[2]; up to 50 μM", "result": "did not affect"}, {"measurement": "acetylation level of histone H3", "setting": "[3]; up to 50 μM", "result": "did not affect"}, {"measurement": "detection of compound in cell lysate", "setting": "[5]", "result": "could readily detect"}]}]}
